In ChEMBL document CHEMBL4765307, “Design, synthesis and biological activity of novel 2,3,4,5-tetra-substituted thiophene derivatives as PI3Kα inhibitors with potent antitumor activity” (Eur J Med Chem, 2020):

How the values were obtained:
[1] = molecular target: PI3-kinase p110-alpha/p85-alpha (Homo sapiens, UniProt P42336); experiment: Inhibition of His-tagged human full length PI3Kalpha coexpressed with p85 alpha in baculovirus expression system using PIP2 peptide as substrate incubated for 1 hr in presence ATP by Kinase-Glo assay
[2] = molecular target: Serine/threonine-protein kinase mTOR (Homo sapiens, UniProt P42345); experiment: Inhibition of N-terminal FLAG-tagged human recombinant mTOR (1362 to end residues) using ULight-4E-BP1 (Thr37/46) peptide as substrate incubated for 1 hr in presence of ATP by Lance Ultra assay
How it was run: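 ULight-4E-BP1 (Thr37/46) peptide with 13 µM ATP; 1 h at room temperature. Stopped with EDTA quench buffer plus Eu-anti-phospho-4E-BP1, 15 min shake and 60 min equilibration, TR-FRET read. IC50 from inhibition curves; average of at least two runs.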

U-87 MG = experiment: Antiproliferative activity against human U87MG cells harboring PTEN deletion assessed as reduction in cell viability after 3 days by CellTiter-Glo luminescence assay; assay type: functional, cell-based, U-87MG ATCC; details: 72 h
How it was run: (§1)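 ATCC lines, 10% FBS: T47D, H1975, H460 in RPMI1640; U87MG in DMEM; A549 in F12K. Seeded 3×10^3 per well the day before, exposed to 3-fold serial dilutions or DMSO for 3 days at 37 °C, 5% CO2; CellTiter-Glo luminescence.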

PI3K p110 beta/p85 alpha = PI3K p110 beta/p85 alpha (Homo sapiens, UniProt P42338); experiment: Inhibition of N-terminal His6-tagged human recombinant full length PI3Kbeta co-expressed with human recombinant full length P85alpha in baculovirus infected Sf21 cells using PIP2 peptide as substrate incubated for 1 hr in presence ATP by ADP-Glo Kinase Assay
How it was run: (§2)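 ADP-Glo reagent 1 for 40 min, then reagent 2 with 60 min equilibration before reading. IC50 taken from inhibition curves; average of at least two runs.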

A549 = experiment: Antiproliferative activity against human A549 cells assessed as reduction in cell viability after 3 days by CellTiter-Glo luminescence assay; assay type: functional, cell-based; details: A549, 72 h; how it was run: as §1
[3] = molecular target: PI3-kinase p110-delta/p85-alpha (Homo sapiens, UniProt O00329); experiment: Inhibition of N-terminal His6-tagged human recombinant full length PI3Kdelta co-expressed with human recombinant full length P85alpha in baculovirus infected Sf21 cells using PIP2 peptide as substrate incubated for 2 hrs in presence ATP by ADP-Glo Kinase Assay
How it was run: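 ADP-Glo reagent 1 for 40 min, then reagent 2 with 60 min equilibration. IC50 from inhibition curves; average of at least two runs.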

NCI-H460 = experiment: Antiproliferative activity against human NCI-H460 cells harboring PIK3CA mutation assessed as reduction in cell viability after 3 days by CellTiter-Glo luminescence assay; assay type: functional, cell-based; details: NCI-H460, 72 h; how it was run: as §1
[4] = molecular target: Phosphatidylinositol 4,5-bisphosphate 3-kinase catalytic subunit gamma isoform (Homo sapiens, UniProt P48736); experiment: Inhibition of GST-tagged human recombinant PI3Kgamma catalytic domain (468 to 1203 residues) expressed in insect cells using PIP2 peptide as substrate incubated for 1 hr in presence ATP by ADP-Glo Kinase Assay; how it was run: as §2
NCI-H1975 = experiment: Antiproliferative activity against human NCI-H1975 cells harboring PIK3CA mutation assessed as reduction in cell viability after 3 days by CellTiter-Glo luminescence assay; assay type: functional, cell-based; details: NCI-H1975, 72 h; how it was run: as §1
T47D = experiment: Antiproliferative activity against human T47D cells harboring PIK3CA mutation assessed as reduction in cell viability after 3 days by CellTiter-Glo luminescence assay; assay type: functional, cell-based; details: 72 h; how it was run: as §1
[5] = molecular target: Phosphatidylinositol 4,5-bisphosphate 3-kinase catalytic subunit alpha isoform (Homo sapiens) (UniProt P42336); experiment: Inhibition of PI3Kalpha in human T47D cells assessed as inhibition of insulin-stimulated Akt phosphorylation at Ser473 residue at 0.3 uM preincubated for 2 hrs followed by incubation with insulin for 2 hrs by western blot analysis relative to control; assay type: cell-based; details: time 4.0 hrs
How it was run: (§3)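 T47D cells given compound at 37 °C for 2 h, then stimulated with 1 µg/mL insulin for 2 h; lysed in RIPA with protease/phosphatase inhibitors and 1 mM PMSF; BCA-normalised SDS-PAGE, PVDF blot probed overnight at 4 °C for total Akt and pAkt Ser473, infrared secondary detection.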

[6] = molecular target: Phosphatidylinositol 4,5-bisphosphate 3-kinase catalytic subunit alpha isoform (Homo sapiens) (UniProt P42336); experiment: Inhibition of PI3Kalpha in human T47D cells assessed as inhibition of insulin-stimulated Akt phosphorylation at Ser473 residue at 3 uM preincubated for 2 hrs followed by incubation with insulin for 2 hrs by western blot analysis relative to control; assay type: cell-based; details: time 4.0 hrs; how it was run: as §3
[7] = molecular target: Phosphatidylinositol 4,5-bisphosphate 3-kinase catalytic subunit alpha isoform (Homo sapiens) (UniProt P42336); experiment: Inhibition of PI3Kalpha in human T47D cells assessed as inhibition of insulin-stimulated Akt phosphorylation at Ser473 residue at 0.1 uM preincubated for 2 hrs followed by incubation with insulin for 2 hrs by western blot analysis relative to control; assay type: cell-based; details: time 4.0 hrs; how it was run: as §3
[8] = molecular target: Phosphatidylinositol 4,5-bisphosphate 3-kinase catalytic subunit alpha isoform (Homo sapiens) (UniProt P42336); experiment: Inhibition of PI3Kalpha in human T47D cells assessed as inhibition of insulin-stimulated Akt phosphorylation at Ser473 residue at 1 uM preincubated for 2 hrs followed by incubation with insulin for 2 hrs by western blot analysis relative to control; assay type: cell-based; details: time 4.0 hrs; how it was run: as §3

Sequence of Phosphatidylinositol 4,5-bisphosphate 3-kinase catalytic subunit gamma isoform (P48736 whole entry, the tested form may be a part, canonical isoform): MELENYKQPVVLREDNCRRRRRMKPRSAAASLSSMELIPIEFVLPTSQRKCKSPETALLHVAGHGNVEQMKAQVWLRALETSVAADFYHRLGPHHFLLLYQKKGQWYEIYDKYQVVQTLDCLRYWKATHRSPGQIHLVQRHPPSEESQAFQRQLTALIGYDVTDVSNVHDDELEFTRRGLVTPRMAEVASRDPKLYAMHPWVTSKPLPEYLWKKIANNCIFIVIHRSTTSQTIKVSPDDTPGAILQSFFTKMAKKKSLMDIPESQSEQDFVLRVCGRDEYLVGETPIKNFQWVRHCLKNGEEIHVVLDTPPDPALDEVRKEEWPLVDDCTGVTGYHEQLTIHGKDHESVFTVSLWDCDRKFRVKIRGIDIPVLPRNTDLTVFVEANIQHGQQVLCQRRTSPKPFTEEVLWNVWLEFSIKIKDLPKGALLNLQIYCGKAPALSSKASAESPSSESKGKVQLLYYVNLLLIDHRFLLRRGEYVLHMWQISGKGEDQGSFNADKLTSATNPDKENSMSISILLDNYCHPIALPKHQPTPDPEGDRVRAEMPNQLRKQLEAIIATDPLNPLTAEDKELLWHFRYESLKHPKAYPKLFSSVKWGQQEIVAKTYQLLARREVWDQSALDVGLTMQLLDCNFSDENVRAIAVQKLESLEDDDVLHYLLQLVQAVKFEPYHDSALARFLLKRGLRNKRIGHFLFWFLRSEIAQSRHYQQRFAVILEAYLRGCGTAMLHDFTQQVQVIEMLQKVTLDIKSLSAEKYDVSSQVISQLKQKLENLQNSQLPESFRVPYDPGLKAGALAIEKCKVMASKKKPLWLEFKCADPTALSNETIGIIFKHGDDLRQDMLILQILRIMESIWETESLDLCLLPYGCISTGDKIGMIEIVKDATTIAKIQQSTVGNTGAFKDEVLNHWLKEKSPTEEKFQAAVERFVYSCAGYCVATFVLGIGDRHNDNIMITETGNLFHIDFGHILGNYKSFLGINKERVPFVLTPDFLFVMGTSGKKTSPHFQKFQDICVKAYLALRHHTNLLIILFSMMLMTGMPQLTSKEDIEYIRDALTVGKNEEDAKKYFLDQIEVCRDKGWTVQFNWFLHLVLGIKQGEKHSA
Sequence of Phosphatidylinositol 4,5-bisphosphate 3-kinase catalytic subunit alpha isoform (Homo sapiens) (P42336 whole entry, canonical isoform): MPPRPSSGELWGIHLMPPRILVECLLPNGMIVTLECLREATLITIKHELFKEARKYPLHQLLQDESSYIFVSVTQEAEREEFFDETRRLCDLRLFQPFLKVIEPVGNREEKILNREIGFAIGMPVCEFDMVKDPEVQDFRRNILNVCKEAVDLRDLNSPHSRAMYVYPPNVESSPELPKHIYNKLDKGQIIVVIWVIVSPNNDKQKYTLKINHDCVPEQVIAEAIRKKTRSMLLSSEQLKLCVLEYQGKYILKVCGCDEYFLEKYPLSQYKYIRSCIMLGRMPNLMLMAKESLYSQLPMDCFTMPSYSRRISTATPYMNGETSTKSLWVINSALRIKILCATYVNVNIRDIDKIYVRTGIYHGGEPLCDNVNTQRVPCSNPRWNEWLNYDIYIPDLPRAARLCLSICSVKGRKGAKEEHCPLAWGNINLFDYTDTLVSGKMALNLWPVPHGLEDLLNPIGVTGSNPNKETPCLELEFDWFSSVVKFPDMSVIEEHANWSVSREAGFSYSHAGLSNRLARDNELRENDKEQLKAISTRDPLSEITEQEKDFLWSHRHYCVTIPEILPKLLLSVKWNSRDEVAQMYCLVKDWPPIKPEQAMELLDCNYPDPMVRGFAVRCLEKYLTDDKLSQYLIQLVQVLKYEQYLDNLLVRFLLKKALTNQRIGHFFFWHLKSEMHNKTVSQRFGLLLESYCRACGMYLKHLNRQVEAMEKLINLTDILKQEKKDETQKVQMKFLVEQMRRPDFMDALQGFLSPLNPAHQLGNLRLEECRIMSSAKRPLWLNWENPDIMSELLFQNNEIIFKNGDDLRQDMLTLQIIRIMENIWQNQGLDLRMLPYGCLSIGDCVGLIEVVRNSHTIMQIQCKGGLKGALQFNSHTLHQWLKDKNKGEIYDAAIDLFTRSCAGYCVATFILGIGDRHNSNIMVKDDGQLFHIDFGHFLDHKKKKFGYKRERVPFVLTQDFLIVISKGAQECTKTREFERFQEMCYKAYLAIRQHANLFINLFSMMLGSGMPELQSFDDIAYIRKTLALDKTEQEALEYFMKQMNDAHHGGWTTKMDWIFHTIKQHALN
Sequence of PI3-kinase p110-delta/p85-alpha (P27986 whole entry): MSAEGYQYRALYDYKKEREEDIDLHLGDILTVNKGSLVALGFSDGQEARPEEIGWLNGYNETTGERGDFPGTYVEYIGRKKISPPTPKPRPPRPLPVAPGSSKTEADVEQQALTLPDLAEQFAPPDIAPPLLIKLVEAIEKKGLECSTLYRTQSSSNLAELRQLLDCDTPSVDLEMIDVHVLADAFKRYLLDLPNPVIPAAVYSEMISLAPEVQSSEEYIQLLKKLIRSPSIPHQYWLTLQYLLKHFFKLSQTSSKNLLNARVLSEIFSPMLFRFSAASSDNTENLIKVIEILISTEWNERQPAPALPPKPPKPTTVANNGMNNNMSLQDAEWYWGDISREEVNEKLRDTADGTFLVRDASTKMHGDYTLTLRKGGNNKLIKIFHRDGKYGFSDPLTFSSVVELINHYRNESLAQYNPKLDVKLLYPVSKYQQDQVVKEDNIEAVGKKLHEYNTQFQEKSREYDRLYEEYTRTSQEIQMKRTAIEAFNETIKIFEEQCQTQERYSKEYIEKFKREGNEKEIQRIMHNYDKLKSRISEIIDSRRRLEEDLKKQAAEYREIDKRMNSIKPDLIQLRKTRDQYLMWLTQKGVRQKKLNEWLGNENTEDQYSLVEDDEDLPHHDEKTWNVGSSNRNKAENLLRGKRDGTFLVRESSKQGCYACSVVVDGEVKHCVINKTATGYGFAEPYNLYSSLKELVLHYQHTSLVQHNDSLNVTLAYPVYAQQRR
Sequence of PI3-kinase p110-delta/p85-alpha (O00329 whole entry): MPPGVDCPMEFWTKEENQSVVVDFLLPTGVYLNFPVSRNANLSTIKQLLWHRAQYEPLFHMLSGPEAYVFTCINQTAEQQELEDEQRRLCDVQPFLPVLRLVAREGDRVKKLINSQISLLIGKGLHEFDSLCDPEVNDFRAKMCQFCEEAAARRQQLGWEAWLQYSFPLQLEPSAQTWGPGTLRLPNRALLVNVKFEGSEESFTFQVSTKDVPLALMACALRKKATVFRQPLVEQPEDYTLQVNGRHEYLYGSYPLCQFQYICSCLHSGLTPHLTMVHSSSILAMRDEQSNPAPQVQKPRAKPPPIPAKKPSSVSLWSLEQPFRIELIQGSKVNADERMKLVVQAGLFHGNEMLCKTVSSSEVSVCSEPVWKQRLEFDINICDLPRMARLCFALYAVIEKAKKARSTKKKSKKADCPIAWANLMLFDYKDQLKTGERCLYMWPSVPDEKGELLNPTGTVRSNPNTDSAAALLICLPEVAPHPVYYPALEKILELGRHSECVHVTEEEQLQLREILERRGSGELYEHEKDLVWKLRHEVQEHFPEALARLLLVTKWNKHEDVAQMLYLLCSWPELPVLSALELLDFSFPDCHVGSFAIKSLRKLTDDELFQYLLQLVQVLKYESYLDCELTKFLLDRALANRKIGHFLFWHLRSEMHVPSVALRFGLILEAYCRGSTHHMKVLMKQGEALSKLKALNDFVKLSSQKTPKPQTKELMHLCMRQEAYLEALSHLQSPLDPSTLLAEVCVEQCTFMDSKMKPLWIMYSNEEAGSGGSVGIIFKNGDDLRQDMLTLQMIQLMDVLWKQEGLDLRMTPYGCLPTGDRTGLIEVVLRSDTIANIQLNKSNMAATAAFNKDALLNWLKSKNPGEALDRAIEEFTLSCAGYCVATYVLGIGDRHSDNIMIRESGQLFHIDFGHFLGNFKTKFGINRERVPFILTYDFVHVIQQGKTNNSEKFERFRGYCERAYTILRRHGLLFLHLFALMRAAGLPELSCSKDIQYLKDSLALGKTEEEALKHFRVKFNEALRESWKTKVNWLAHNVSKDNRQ
Sequence of PI3-kinase p110-alpha/p85-alpha (P27986 whole entry): as the sequence (P27986 whole entry) above
Sequence of PI3-kinase p110-alpha/p85-alpha (P42336 whole entry): as the sequence (P42336 whole entry, canonical isoform) above

SMILES: Cc1cc(/C=N/NC(=O)Nc2ccc(-c3c(-c4nc[nH]n4)sc(N4CCOCC4)c3C#N)cc2)cc(C)c1O
- IC50 [1]: 20.3 nM

SMILES: Cc1nc(NC(=O)N2CCC[C@H]2C(N)=O)sc1-c1ccnc(C(C)(C)C(F)(F)F)c1 [ALPELISIB]
- IC50 [2]: 1460 nM

SMILES: N#Cc1c(N2CCOCC2)sc(-c2nc[nH]n2)c1-c1ccc(NC(=O)N/N=C/c2c(Cl)cccc2Cl)cc1
- IC50 [1]: 323 nM

SMILES: N#Cc1ccc(NC(=O)Nc2ccc(-c3c(-c4nc[nH]n4)sc(N4CCOCC4)c3C#N)cc2)cc1
- IC50 [1]: 290 nM

SMILES: N#Cc1c(N2CCOCC2)sc(-c2nc[nH]n2)c1-c1ccc(NC(=O)N/N=C/c2ccc(F)cc2)cc1
- IC50 [1]: 75.5 nM

SMILES: COc1ccc(/C=N/NC(=O)Nc2ccc(-c3c(-c4nc[nH]n4)sc(N4CCOCC4)c3C#N)cc2)cc1
- IC50 [1]: 72 nM

SMILES: N#Cc1c(N2CCOCC2)sc(-c2nc[nH]n2)c1-c1ccc(NC(=O)N/N=C/c2ccccn2)cc1
- IC50 (U-87 MG): 22100 nM
- IC50 (PI3K p110 beta/p85 alpha): 53 nM
- IC50 [1]: 6.5 nM
- IC50 (A549): 18500 nM
- IC50 [3]: 49 nM
- IC50 (NCI-H460): 2690 nM
- IC50 [4]: 274 nM
- IC50 [2]: 416 nM
- IC50 (NCI-H1975): 11200 nM
- IC50 (T47D): 2130 nM

SMILES: N#Cc1c(N2CCOCC2)sc(-c2nc[nH]n2)c1-c1ccc(NC(=O)N/N=C/c2cccc(O)c2)cc1
- IC50 (U-87 MG): 13000 nM
- IC50 (PI3K p110 beta/p85 alpha): 43 nM
- IC50 [1]: 17.7 nM
- IC50 (A549): 12700 nM
- IC50 [3]: 72 nM
- IC50 (NCI-H460): 1390 nM
- IC50 [4]: 440 nM
- IC50 [2]: 489 nM
- IC50 (NCI-H1975): 9760 nM
- IC50 (T47D): 2220 nM

SMILES: N#Cc1c(N2CCOCC2)sc(-c2nc[nH]n2)c1-c1ccc(NC(=O)Nc2ccccc2)cc1
- IC50 [1]: 116 nM

SMILES: N#Cc1c(N2CCOCC2)sc(-c2nc[nH]n2)c1-c1ccc(NC(=O)N/N=C/c2cccc(Br)c2)cc1
- IC50 [1]: 89.8 nM

SMILES: N#Cc1c(N2CCOCC2)sc(-c2nc[nH]n2)c1-c1ccc(NC(=O)N/N=C/c2ccc(O)c(O)c2)cc1
- IC50 [1]: 21.9 nM

SMILES: N#Cc1ccc(-c2c(-c3nnc[nH]3)sc(N3CCOCC3)c2C#N)c(F)c1
- IC50 (PI3K p110 beta/p85 alpha): 124 nM
- IC50 [1]: 5.4 nM
- IC50 [3]: 15 nM
- IC50 [4]: 60 nM
- IC50 [2]: 4060 nM

SMILES: N#Cc1c(N2CCOCC2)sc(-c2nc[nH]n2)c1-c1ccc(NC(=O)N/N=C/c2ccccc2)cc1
- IC50 [1]: 76.6 nM

SMILES: COc1cc(/C=N/NC(=O)Nc2ccc(-c3c(-c4nc[nH]n4)sc(N4CCOCC4)c3C#N)cc2)cc(OC)c1OC
- IC50 [1]: 110 nM

SMILES: N#Cc1ccc(-c2c(-c3ncn[nH]3)sc(N3CCOCC3)c2C#N)c(F)c1
- IC50 (U-87 MG): 2310 nM
- inhibition [5]: 73%
- IC50 (A549): 3580 nM
- inhibition [6]: 86%
- IC50 (NCI-H460): 120 nM
- IC50 (NCI-H1975): 940 nM
- inhibition [7]: 65%
- inhibition [8]: 83%
- IC50 (T47D): 340 nM

SMILES: N#Cc1c(N2CCOCC2)sc(-c2nc[nH]n2)c1-c1ccc(NC(=O)Nc2cccc(F)c2)cc1
- IC50 [1]: 151 nM

SMILES: N#Cc1c(N2CCOCC2)sc(-c2nc[nH]n2)c1-c1ccc(NC(=O)N/N=C/c2ccco2)cc1
- IC50 (U-87 MG): 12300 nM
- IC50 (PI3K p110 beta/p85 alpha): 74 nM
- IC50 [1]: 13.3 nM
- IC50 (A549): 19400 nM
- IC50 [3]: 74 nM
- IC50 (NCI-H460): 1220 nM
- IC50 [4]: 204 nM
- IC50 [2]: 598 nM
- IC50 (NCI-H1975): 12900 nM
- IC50 (T47D): 2680 nM

SMILES: N#Cc1c(N2CCOCC2)sc(-c2nc[nH]n2)c1-c1ccc(NC(=O)Nc2ccc(OC(F)(F)F)cc2)cc1
- IC50 [1]: 835 nM

SMILES: N#Cc1c(N2CCOCC2)sc(-c2nc[nH]n2)c1-c1ccc(NC(=O)Nc2ccc(F)cc2)cc1
- IC50 (U-87 MG): 3350 nM
- IC50 (PI3K p110 beta/p85 alpha): 95 nM
- IC50 [1]: 35.3 nM
- IC50 (A549): 5520 nM
- IC50 [3]: 238 nM
- IC50 (NCI-H460): 590 nM
- IC50 [4]: 289 nM
- IC50 [2]: 1660 nM
- IC50 (NCI-H1975): 2040 nM
- IC50 (T47D): 520 nM

SMILES: N#Cc1c(N2CCOCC2)sc(-c2nc[nH]n2)c1-c1ccc(NC(=O)Nc2ccc(C(F)(F)F)cc2)cc1
- IC50 [1]: 403 nM

SMILES: N#Cc1c(N2CCOCC2)sc(-c2nc[nH]n2)c1-c1ccc(NC(=O)Nc2ccc(F)c(Cl)c2)cc1
- IC50 [1]: 407 nM

SMILES: N#Cc1c(N2CCOCC2)sc(-c2nc[nH]n2)c1-c1ccc(NC(=O)Nc2ccccc2F)cc1
- IC50 (U-87 MG): 3980 nM
- IC50 (PI3K p110 beta/p85 alpha): 89 nM
- IC50 [1]: 22.3 nM
- IC50 (A549): 4190 nM
- IC50 [3]: 334 nM
- IC50 (NCI-H460): 400 nM
- IC50 [4]: 302 nM
- IC50 [2]: 1590 nM
- IC50 (NCI-H1975): 1520 nM
- IC50 (T47D): 410 nM

SMILES: Cc1cccc(C)c1NC(=O)Nc1ccc(-c2c(-c3nc[nH]n3)sc(N3CCOCC3)c2C#N)cc1
- IC50 [1]: 344 nM

SMILES: N#Cc1c(N2CCOCC2)sc(-c2nc[nH]n2)c1-c1ccc(NC(=O)Nc2cccc(Br)c2)cc1
- IC50 [1]: 239 nM

SMILES: COc1ccccc1NC(=O)Nc1ccc(-c2c(-c3nc[nH]n3)sc(N3CCOCC3)c2C#N)cc1
- IC50 [1]: 105 nM

SMILES: N#Cc1c(N2CCOCC2)sc(-c2nc[nH]n2)c1-c1ccc(NC(=O)N/N=C/c2ccc(OC(F)(F)F)cc2)cc1
- IC50 [1]: 631 nM

SMILES: Cc1ccc(NC(=O)Nc2ccc(-c3c(-c4nc[nH]n4)sc(N4CCOCC4)c3C#N)cc2)cc1
- IC50 [1]: 95.8 nM

SMILES: N#Cc1c(N2CCOCC2)sc(-c2nc[nH]n2)c1-c1ccc(NC(=O)N/N=C/c2ccc[nH]2)cc1
- IC50 [1]: 9.4 nM
